Experiments:
MDA-MB-231 [1] = assay: Induction of methuosis in human MDA-MB-231 cells assessed as increase in vacuole formation at 1 uM after 24 hrs by phase contrast microscopic analysis relative to control; format: functional
MDA-MB-231 [2] = assay: Induction of methuosis in human MDA-MB-231 cells assessed as increase in vacuole formation at 10 uM after 24 hrs by phase contrast microscopic analysis relative to control; format: functional
MDA-MB-435S = assay: Antiproliferative activity against human MDA-MB-435S cells after 48 hrs by MTS assay; format: functional, cell-based
SK-MEL-30 = assay: Antiproliferative activity against human SK-MEL-30 cells after 48 hrs by MTS assay; format: functional, cell-based; conditions: SK-MEL-30, 48 h
[3] = Volume of distribution in Balb/c nude mouse at 1 mg/kg, iv; format: ADME, organism-based; conditions: in vivo
[4] = Clearance in Balb/c nude mouse at 1 mg/kg, iv; format: ADME, organism-based; conditions: in vivo
MCF-10A = assay: Cytotoxicity against human MCF10A cells assessed as reduction in cell viability after 48 hrs by MTS assay; format: cell-based
MDA-MB-231 [5] = assay: Antiproliferative activity against human MDA-MB-231 cells after 48 hrs by MTS assay; format: functional, cell-based; conditions: MDA-MB-231, 48 h
A549 = assay: Antiproliferative activity against human A549 cells after 48 hrs by MTS assay; format: functional, cell-based; conditions: A549, 48 h
MCF7 = assay: Antiproliferative activity against human MCF7 cells after 48 hrs by MTS assay; format: functional, cell-based; conditions: MCF7, 48 h
[6] = Half life in Balb/c nude mouse at 1 mg/kg, iv; format: ADME, organism-based; conditions: in vivo
HepG2 = assay: Antiproliferative activity against human HepG2 cells after 48 hrs by MTS assay; format: functional, cell-based; conditions: HepG2, 48 h
SK-MEL-28 = assay: Antiproliferative activity against human SK-MEL-28 cells after 48 hrs by MTS assay; format: functional, cell-based; conditions: SK-MEL-28, 48 h
Mus musculus = assay: Toxicity in Balb/c nude mouse xenografted with human MDA-MB-231 cells assessed as body weight loss at 5 to 20 mg/kg, iv administered once daily for 13 days measured daily during compound dosing; conditions: in vivo, 312 h
MDA-MB-231 [7] = assay: Antitumor activity against human MDA-MB-231 cells xenografted in Balb/c nude mouse assessed as tumor growth inhibition at 5 mg/kg, iv administered once daily for 13 days measured 6 hrs post last dose relative to control; format: functional; conditions: MDA-MB-231, iv, read-out: TGI
In short: (§1)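 Female BALB/c nude mice (4–6 weeks) injected subcutaneously with 5×10^6 MDA-MB-231 cells; at ~100 mm3 (length×width²×0.5) randomized (n = 6) and dosed iv by tail vein once daily at 5 or 20 mg/kg in 10% Kolliphor HS 15 in saline, or vehicle; tumor volume and weight measured daily; tumors excised 6 h after final dose, H&E stained.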

MDA-MB-231 [8] = assay: Antitumor activity against human MDA-MB-231 cells xenografted in Balb/c nude mouse assessed as tumor growth inhibition at 20 mg/kg, iv administered once daily for 13 days measured 6 hrs post last dose relative to control; format: functional; conditions: MDA-MB-231, iv, read-out: TGI; in short: as §1
BGC-823 = assay: Antiproliferative activity against human BGC823 cells after 48 hrs by MTS assay; format: functional, cell-based; conditions: BGC-823, 48 h
HCT-116 = assay: Antiproliferative activity against human HCT116 cells after 48 hrs by MTS assay; format: functional, cell-based; conditions: HCT-116, 48 h
A-375 = assay: Antiproliferative activity against human A375 cells after 48 hrs by MTS assay; format: functional, cell-based; conditions: A-375, 48 h

| Compound | Activity (MDA-MB-231 [1]) | Activity (MDA-MB-231 [2]) | also measured |
| --- | --- | --- | --- |
| Cc1ccc(NC(=O)c2cccc(C(F)(F)F)c2)cc1Nc1cc(-c2ccccc2)nc2[nH]ccc12 | 0% | 0% | – |
| O=C(Nc1cccc(Nc2cc(-c3cccnc3)nc3[nH]ccc23)c1)c1cccc(C(F)(F)F)c1 | 96.61% | 98.98% | – |
| Cc1ccc(NC(=O)c2cccc(C(F)(F)F)c2)cc1Nc1cc(-c2cccnc2)nc2[nH]ccc12 | 99.75% | 100% | IC50 (MDA-MB-435S): 2270 nM; IC50 (SK-MEL-30): 1660 nM; Vd [3]: 15.5 L/kg; clearance [4]: 36.5 mL/min/kg; IC50 (MCF-10A): > 10000 nM; IC50 (MDA-MB-231 [5]): 1570 nM; IC50 (A549): 1890 nM; IC50 (MCF7): 2610 nM; half-life [6]: 8.74 h; IC50 (HepG2): 1200 nM; IC50 (SK-MEL-28): 1370 nM; Activity (Mus musculus): Non-Toxic; inhibition in vivo at 5 mg/kg (MDA-MB-231 [7]): 25.9%; inhibition in vivo at 20 mg/kg (MDA-MB-231 [8]): 60.1%; IC50 (BGC-823): 1570 nM; IC50 (HCT-116): 1010 nM; IC50 (A-375): 326 nM |
| Cc1cccc(NC(=O)c2ccc(C)c(Nc3cc(-c4cccnc4)nc4[nH]ccc34)c2)c1 | 11.24% | 97.68% | – |
| Cc1ccc(NC(=O)c2cccc(C(F)(F)F)c2)cc1Nc1cc(-c2cccc(Cl)c2)nc2[nH]ccc12 | 0.03% | 0.33% | – |
| Cc1ccc(C(=O)Nc2cccc(C(F)(F)F)c2)cc1Nc1cc(-c2cccnc2)nc2c1ccn2C | 3.63% | 70.96% | – |
| Cc1ccc(C(=O)Nc2cccc(Cl)c2)cc1Nc1cc(-c2cccnc2)nc2[nH]ccc12 | 19.49% | 96.75% | – |
| Cc1ccc(C(=O)Nc2cccc(C(F)(F)F)c2)cc1Nc1cc(-c2ccncc2)nc2[nH]ccc12 | 0% | 1.94% | – |
| Cc1ccc(NC(=O)c2cccc(C(F)(F)F)c2)cc1Nc1cc(-c2cccnc2)nc2c1ccn2C | 16.08% | 96.27% | – |
| Cc1ccc(C(=O)Nc2cccc(C(F)(F)F)c2)cc1Nc1cc(-c2cccnc2)nc2[nH]ccc12 | 70.29% | 99.42% | – |
| Cc1ccc(C(=O)N2CCOCC2)cc1Nc1cc(-c2cccnc2)nc2[nH]ccc12 | 0% | 0% | – |

From ChEMBL document CHEMBL4118249, “Discovery and Identification of Small Molecules as Methuosis Inducers with in Vivo Antitumor Activities” (J Med Chem, 2018)
